Experimental data taken from ChEMBL document CHEMBL1128437, “Derivatives of 17-phenyl-18,19,20-trinorprostaglandin F2 alpha isopropyl ester: potential antiglaucoma agents” (J Med Chem, 1995).

Columns and labels:
Felis catus [1] = organism: Felis catus; assay: The maximal difference in Intraocular Pressure (IOP) between treated and control eyes. The effect was tested in cats at a dose of 3.0 (ug/eye); assay type: functional
Procedure, shortened: (§1)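 Domestic female cats, 2–3 kg, trained for IOP measurement. One eye received a topical drop (20 µL) of drug in 0.9% NaCl with 0.5% polysorbate 80; the other eye received vehicle. IOP was read by pneumatonometer under oxibuprocain local anaesthesia before dosing and at 1, 3, 6 and 23 h. The maximal treated-minus-control difference was taken. Area between curves is the treated-eye AUC minus control-eye AUC, per animal.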

Felis catus [2] = organism: Felis catus; assay: The mean ocular irritation in the treated eyes. An arbitrary scale of from 0 to 3 was used, 0 indicates absence of irritation and 3 complete closure of the lids. The effect was tested in cats at a dose of 3.0 (ug/eye); assay type: functional
Procedure, shortened: (§2)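 Ocular irritation was scored in the treated eye of trained female cats, 2–3 kg. Drug was given as one topical 20 µL drop in 0.9% NaCl with 0.5% polysorbate 80. The contralateral eye got vehicle only.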

Felis catus [3] = organism: Felis catus; assay: The maximal difference in […] pupil diameter between treated and control eyes. The effect was tested in cats at a dose of 3.0 (ug/eye); assay type: functional
Procedure, shortened: (§3)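 Trained female cats, 2–3 kg, were dosed unilaterally with one 20 µL topical drop of drug in 0.9% NaCl/0.5% polysorbate 80, with vehicle in the contralateral eye. Horizontal pupil diameter was measured with a millimetre ruler under constant 10 lux illumination before dosing and at 1, 3, 6 and 23 h. Reported as maximal treated–control difference or as area between curves, per animal.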

Felis catus [4] = organism: Felis catus; assay: The mean area between curves for Intraocular Pressure (IOP) measured in treated and control eyes. The effect was tested in cats at a dose of 3.0 (ug/eye); assay type: functional; procedure, shortened: as §1
Felis catus [5] = organism: Felis catus; assay: The mean area between curves for pupil diameter between treated and control eyes. The effect was tested in cats at a dose of 3.0 (ug/eye); assay type: functional; procedure, shortened: as §3
Oryctolagus cuniculus [6] = organism: Oryctolagus cuniculus; assay: The maximal difference in conjunctival hyperemia between treated and control eyes. The effect was tested in rabbit at a dose of 0.5 (ug/eye)
Oryctolagus cuniculus [7] = organism: Oryctolagus cuniculus; assay: The mean area between curves for conjunctival hyperemia between treated and control eyes. The effect was tested in rabbit at a dose of 0.5 (ug/eye)
Felis catus [8] = organism: Felis catus; assay: The maximal difference in Intraocular Pressure (IOP) between treated and control eyes. The effect was tested in cats at a dose of 1.0 (ug/eye); assay type: functional; procedure, shortened: as §1
Felis catus [9] = organism: Felis catus; assay: The mean ocular irritation in the treated eyes. An arbitrary scale of from 0 to 3 was used, 0 indicates absence of irritation and 3 complete closure of the lids. The effect was tested in cats at a dose of 1.0 (ug/eye); assay type: functional; procedure, shortened: as §2
Felis catus [10] = organism: Felis catus; assay: The maximal difference in […] pupil diameter between treated and control eyes. The effect was tested in cats at a dose of 1.0 (ug/eye); assay type: functional; procedure, shortened: as §3
Felis catus [11] = organism: Felis catus; assay: The mean area between curves for Intraocular Pressure (IOP) measured in treated and control eyes. The effect was tested in cats at a dose of 1.0 (ug/eye); assay type: functional; procedure, shortened: as §1
Felis catus [12] = organism: Felis catus; assay: The mean area between curves for pupil diameter between treated and control eyes. The effect was tested in cats at a dose of 1.0 (ug/eye); assay type: functional; procedure, shortened: as §3
Monkey [13] = assay: The mean area between curves for Intraocular Pressure (IOP) measured in treated and control eyes. The effect was tested in monkey at a dose of 3.0 (ug/eye); assay type: functional, Cercopithecidae
Procedure, shortened: (§4)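 Cynomolgus monkeys trained for IOP measurement were sedated with ketamine (2–3 mg/kg) for transport and seated in restraint chairs under oxibuprocain local anaesthesia. One eye received a 10 µL drop of drug in 0.9% NaCl/0.5% polysorbate 80; the fellow eye received vehicle. IOP was read by pneumatonometer calibrated for monkey eyes before dosing and at 1, 2, 4 and 6 h. Matched-pair t test, n = 6.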

Monkey [14] = assay: The maximal difference in Intraocular Pressure (IOP) measured in treated and control eyes. The effect was tested in monkey at a dose of 3.0 (ug/eye); assay type: functional, Cercopithecidae; procedure, shortened: as §4

Row | Structure (SMILES) | Imax (Felis catus [1]) | Irritation (Felis catus [2]) | Pmax (Felis catus [3]) | I ABC (Felis catus [4]) | P ABC (Felis catus [5]) | Hmax (Oryctolagus cuniculus [6]) | H ABC (Oryctolagus cuniculus [7]) | Imax (Felis catus [8]) | Irritation (Felis catus [9]) | Pmax (Felis catus [10]) | I ABC (Felis catus [11]) | P ABC (Felis catus [12]) | I ABC (Monkey [13]) | Imax (Monkey [14])
1 | CC(C)OC(=O)CCC/C=C\C[C@@H]1[C@@H](/C=C/[C@@H](O)CCc2cccc(-c3ccoc3)c2)[C@H](O)C[C@@H]1O | -3 mmHg | 0.5 arbitrary units | -1.3 mm | -24.4 | <-9.3 | <0.5 | 1.3 | – | – | – | – | – | – | –
2 | CC(C)OC(=O)CCC/C=C\C[C@@H]1[C@@H](/C=C/[C@H](O)CCc2ccc(-c3ccsc3)cc2)[C@H](O)C[C@@H]1O | – | – | – | – | – | -0.2 | -0.1 | -0.3 mmHg | 0 arbitrary units | < -0.7 mm | -3.1 | -1.8 | – | –
3 | Cc1cccc(CC[C@@H](O)/C=C/[C@@H]2[C@@H](C/C=C\CCCC(=O)OC(C)C)[C@@H](O)C[C@H]2O)c1 | – | – | – | – | – | 0.2 | -0.1 | -0.3 mmHg | 0.1 arbitrary units | < -1.5 mm | -1.8 | <-13.3 | – | –
4 | CC(C)OC(=O)CCC/C=C\C[C@@H]1[C@@H](/C=C/[C@H](O)CCc2ccc(-c3cccs3)cc2)[C@H](O)C[C@@H]1O | -1.3 mmHg | 0.2 arbitrary units | 0 mm | 4.2 | 0 | 0.3 | 0.3 | – | – | – | – | – | – | –
5 | CC(C)OC(=O)CCC/C=C\C[C@@H]1[C@@H](/C=C/[C@H](O)CCc2cccc(-c3cccs3)c2)[C@H](O)C[C@@H]1O | – | – | – | – | – | 0.2 | 0.1 | <2.2 mmHg | 0.3 arbitrary units | < -1.3 mm | 12.8 | <-12.4 | – | –
6 | CC(C)OC(=O)CCC/C=C\C[C@@H]1[C@@H](/C=C/[C@@H](O)CCc2cccc(-c3cccs3)c2)[C@H](O)C[C@@H]1O | -1.2 mmHg | 0.3 arbitrary units | < -3.5 mm | -10.3 | <-28 | <0.9 | <2.6 | <-3 mmHg | 0.1 arbitrary units | < -1.5 mm | <-40 | -9.2 | – | –
7 | CC(C)OC(=O)CCC/C=C\C[C@@H]1[C@@H](/C=C/[C@@H](O)CCc2ccc(-c3cccs3)cc2)[C@H](O)C[C@@H]1O | – | – | – | – | – | 0.3 | 0 | <-4.2 mmHg | 0.4 arbitrary units | < -0.9 mm | -84 | -2.2 | 6.5 | <1.5 mmHg
8 | CC(=O)c1cccc(CC[C@H](O)/C=C/[C@@H]2[C@@H](C/C=C\CCCC(=O)OC(C)C)[C@@H](O)C[C@H]2O)c1 | – | – | – | – | – | -0.1 | 0 | 0.7 mmHg | 1.3 arbitrary units | < -1.8 mm | 7.1 | <-30 | <-12.3 | <-2.8 mmHg
9 | CC(C)OC(=O)CCC/C=C\C[C@@H]1[C@@H](/C=C/[C@H](O)CCc2ccccc2)[C@H](O)C[C@@H]1O | – | – | – | – | – | <1.7 | – | -0.5 mmHg | 0 arbitrary units | < -5.7 mm | 0.3 | <-50.5 | – | –
10 | CC(=O)c1cccc(CC[C@@H](O)/C=C/[C@@H]2[C@@H](C/C=C\CCCC(=O)OC(C)C)[C@@H](O)C[C@H]2O)c1 | <-2.6 mmHg | 0.1 arbitrary units | < -0.7 mm | -23.8 | -1.4 | -0.3 | -0.7 | -4 mmHg | 0.3 arbitrary units | 0.6 mm | -43.3 | 1.2 | – | –
11 | CC(C)OC(=O)CCC/C=C\C[C@@H]1[C@@H](/C=C/[C@@H](O)CCc2cccc(-c3ccccc3)c2)[C@H](O)C[C@@H]1O | – | – | – | – | – | <0.9 | <1.9 | <-4 mmHg | 0.1 arbitrary units | -0.3 mm | <-30 | 2.3 | – | –
12 | Cc1ccc(CC[C@@H](O)/C=C/[C@@H]2[C@@H](C/C=C\CCCC(=O)OC(C)C)[C@@H](O)C[C@H]2O)cc1 | -1.8 mmHg | 0 arbitrary units | -0.2 mm | -10.8 | -0.2 | 0.2 | -0.2 | – | – | – | – | – | – | –
13 | CC(C)OC(=O)CCC/C=C\C[C@@H]1[C@@H](/C=C/[C@H](O)CCc2cccc(-c3ccco3)c2)[C@H](O)C[C@@H]1O | -1.2 mmHg | 0.4 arbitrary units | -0.3 mm | -8 | -5.7 | 0.3 | 0.4 | – | – | – | – | – | – | –
14 | CC(C)OC(=O)CCC/C=C\C[C@@H]1[C@@H](/C=C/[C@H](O)CCc2cccc(-c3ccoc3)c2)[C@H](O)C[C@@H]1O | -3 mmHg | 0 arbitrary units | -1.3 mm | -16.3 | -13 | <0.5 | <1.6 | – | – | – | – | – | – | –
15 | CC(C)OC(=O)CCC/C=C\C[C@@H]1[C@@H](/C=C/[C@@H](O)CCc2cccc(-c3ccsc3)c2)[C@H](O)C[C@@H]1O | – | – | – | – | – | <1.3 | <2.9 | -1.1 mmHg | 0.1 arbitrary units | < -1 mm | -21 | -1.7 | – | –
16 | CC(C)OC(=O)CCC/C=C\C[C@@H]1[C@@H](/C=C/[C@@H](O)CCc2cccc(-c3ccco3)c2)[C@H](O)C[C@@H]1O | 0.8 mmHg | 0.1 arbitrary units | -0.3 mm | 9.8 | -2.5 | <0.3 | 0.3 | – | – | – | – | – | – | –
17 | CC(C)OC(=O)CCC/C=C\C[C@@H]1[C@@H](/C=C/[C@H](O)CCc2ccc(-c3ccco3)cc2)[C@H](O)C[C@@H]1O | 2.5 mmHg | 0.2 arbitrary units | < -1.5 mm | -25.8 | <-10.6 | <0.5 | <1 | – | – | – | – | – | – | –
18 | CC(=O)c1ccc(CC[C@H](O)/C=C/[C@@H]2[C@@H](C/C=C\CCCC(=O)OC(C)C)[C@@H](O)C[C@H]2O)cc1 | – | – | – | – | – | -0.2 | -0.5 | -0.3 mmHg | 0 arbitrary units | 0.2 mm | -4.3 | 1.4 | <-10 | <-2.3 mmHg
19 | CC(=O)c1ccc(CC[C@@H](O)/C=C/[C@@H]2[C@@H](C/C=C\CCCC(=O)OC(C)C)[C@@H](O)C[C@H]2O)cc1 | – | – | – | – | – | -0.2 | -0.3 | -1.8 mmHg | 0 arbitrary units | -0.2 mm | -17.9 | 0.2 | – | –
20 | CC(C)OC(=O)CCC/C=C\C[C@@H]1[C@@H](/C=C/[C@H](O)CCc2cccc(-c3ccccc3)c2)[C@H](O)C[C@@H]1O | – | – | – | – | – | <0.7 | <2.2 | <-1.5 mmHg | 0 arbitrary units | 0.5 mm | -23.5 | 6.5 | – | –
21 | CC(C)OC(=O)CCC/C=C\C[C@@H]1[C@@H](/C=C/[C@@H](O)CCc2ccc(-c3ccoc3)cc2)[C@H](O)C[C@@H]1O | – | – | – | – | – | 0.2 | 0.3 | – | – | – | – | – | – | –
22 | CC(C)OC(=O)CCC/C=C\C[C@@H]1[C@@H](/C=C/[C@H](O)CCc2cccc(-c3ccsc3)c2)[C@H](O)C[C@@H]1O | – | – | – | – | – | -0.3 | -0.8 | 1.7 mmHg | 0.1 arbitrary units | < -1 mm | 16 | <-14 | – | –
23 | CC(C)OC(=O)CCC/C=C\C[C@@H]1[C@@H](/C=C/[C@H](O)CCc2ccc(-c3ccoc3)cc2)[C@H](O)C[C@@H]1O | – | – | – | – | – | -0.3 | -0.7 | – | – | – | – | – | – | –
